Screening data: PubChem BioAssay, Broad Institute
STK33 kinase inh: blocks human STK33 kinase activity | 320,000 compounds, 0.073% hits | purified STK33, MBP phosphorylation, ADP-Glo luminescence | Q9BYT3 | inhibition, % at 10 µM;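 active = inhibition at or above 25%, using the most active replicate where run in duplicate; inactive = inhibition below 25%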
Dyrk1A ADPGlo: Dyrk1A (rat) kinase inhibition. 310,000 compounds, 0.43% hits. inhibition, % at 12.5 µM. AID 504441. ADP-Glo luminescence, NFATc1 peptide; in the data active = inhibition above about 50%
GSK3beta inhib: human GSK3beta kinase inhibition. GST-GSK3beta kinase, ADP-Glo luminescence, 60 min; stronger effect = lower value. activity score (negative = inhibition), % at 10 µM. 300,000 compounds, 0.038% hits. P49841;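 active = more than half of replicate wells score below -50%, meaning over 50% inhibition versus plate controls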
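Assay system: GST-fused GSK3beta enzyme, cell-free / Medium: Tris pH 7.5 buffer with MgCl2, DTT, BSA, heparin / Also added: peptide substrate plus 25 µM ATP (final) / Compound: 10 µM single point / Timing: kinase reaction with compound 60 min at room temperature / Detection: ADP-Glo luminescence / Benchmarks: DMSO neutral wells and GW8510 at 20 µM as positive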
GSK3A inh: blocks human GSK-3 alpha kinase; P49840; ADP-Glo luminescence, 60 min; inhibition, % at 10 µM; 320,000 compounds, 0.1% hits; AID 2650;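 active = more than half of replicates show inhibition above 20%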;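 also: GST-tagged GSK-3 alpha with peptide substrate and 25 µM ATP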
Target sequence (P49840 whole entry, looked up): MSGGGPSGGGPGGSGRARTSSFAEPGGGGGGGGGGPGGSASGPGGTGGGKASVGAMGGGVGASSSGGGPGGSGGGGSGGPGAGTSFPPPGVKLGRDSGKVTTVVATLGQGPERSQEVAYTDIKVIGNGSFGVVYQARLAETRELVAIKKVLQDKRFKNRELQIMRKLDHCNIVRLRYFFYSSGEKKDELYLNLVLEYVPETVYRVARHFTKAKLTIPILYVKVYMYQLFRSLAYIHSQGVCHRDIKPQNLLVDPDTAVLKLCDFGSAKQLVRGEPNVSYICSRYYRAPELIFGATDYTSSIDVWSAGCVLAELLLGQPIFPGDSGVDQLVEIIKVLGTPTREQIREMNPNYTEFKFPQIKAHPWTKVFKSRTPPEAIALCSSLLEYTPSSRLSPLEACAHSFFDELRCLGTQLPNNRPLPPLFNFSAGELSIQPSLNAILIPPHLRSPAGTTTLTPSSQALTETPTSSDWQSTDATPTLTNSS
ADP-Glo artifact: ADP-Glo luciferase interference, Dyrk1A counter-screen. AC50, µM (series often up to 12 µM). ADP-Glo luciferase artifact assay, no Dyrk1A, luminescence. shares compounds with Dyrk1A ADPGlo. AID 588348. 1,300 tested, under 10 active;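 active = fitted half-maximal dose AC50 no more than ten times the top valid tested dose, with luminescence dropping as dose rises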
Each line names hits and unclear results; the compound was inactive in the other large screens (follow-up assays come after a bar, where shown). Many of the other results were omitted from the sample, so hits are more common in it than they were.

CC(C)(C)[C@H]1C=C(C(=O)N2CCN(Cc3ccccc3)CC2)O[C@@H](OCCCCO)C1	Dyrk1A ADPGlo 52.6 | ADP-Glo artifact inactive
O=C(O)c1[nH]c2ccc([N+](=O)[O-])cc2c1-c1ccccc1	Dyrk1A ADPGlo 52.5 | ADP-Glo artifact inactive
S=c1[nH]cc(-c2ccc(Cl)cc2)n1Cc1ccccc1	Dyrk1A ADPGlo 55.1 | ADP-Glo artifact inactive
C#CCOCCOCCOCCNc1nc(N2CCN(C(=O)CCCCCCCCCCNC(=O)[C@H](CCCCN)n3cc(C)nn3)CC2)nc(N2CCN(C(=O)CCCCCCCCCCNC(=O)[C@H](CCCN=C(N)N)n3cc(C[C@@H](C)CC)nn3)CC2)n1	none (no result: Dyrk1A ADPGlo, GSK3beta inhib)
O=C(NC1CCCCCC1)C1CCN(S(=O)(=O)c2cnc[nH]2)CC1	none (no result: Dyrk1A ADPGlo)
CCOc1ccccc1NC(=O)CCNC(=O)c1ccc(Cl)cc1	none
COc1ccccc1N(CC(=O)NCCSCc1ccccc1Cl)S(C)(=O)=O	none
N#Cc1c(=O)c2nc(NCc3ccccc3)ncc2n2ccccc12	none
O=C(Nc1ccccc1)OCCOc1ccc(Br)cc1	none
C[C@@H]1O[C@@H](OC[C@H]2O[C@@H](Oc3cc(O)c4c(=O)cc(-c5ccc(O)c(O)c5)oc4c3)[C@H](O)[C@@H](O)[C@@H]2O)[C@H](O)[C@H](O)[C@H]1O	Dyrk1A ADPGlo 58.6 (no result: GSK3beta inhib) | ADP-Glo artifact inactive
CCOc1ccc(S(=O)(=O)N(CC)CC(=O)NC2CCS(=O)(=O)C2)cc1 (configuration not stated)	none (no result: GSK3beta inhib)
CC1CCc2nc(NC(=O)CN3CCOCC3)sc2C1 (configuration not stated)	none
COc1ccc([C@@H]2CC(=O)c3c(O)cc(O[C@@H]4OC(CO[C@@H]5OC(C)[C@H](O)[C@H](O)C5O)[C@@H](O)[C@@H](O)C4O)cc3O2)cc1O (some centres not stated)	none
Fc1ccc(-c2nnc3sc(C4COc5ccccc5O4)nn23)cc1 (configuration not stated)	Dyrk1A ADPGlo 67.5 | ADP-Glo artifact inactive
CCn1c(SCC(=O)NC2CCCC2)nnc1-c1ccncc1	none
COc1cccc(-c2nc(NCCN3CCOCC3)c3ccccc3n2)c1O	none
COc1ccc(C)cc1S(=O)(=O)NCC(c1ccco1)N1CCc2ccccc2C1 (configuration not stated)	none
COc1ccc2nc3cc(Cl)ccc3c(Nc3ccc(O)c(CN4CCN(C)CC4)c3)c2c1	Dyrk1A ADPGlo 61.7 (no result: STK33 kinase inh, GSK3beta inhib, GSK3A inh) | ADP-Glo artifact inactive
O=C(Nc1ccsc1C(=O)O)c1ccccc1	none
COc1cc(/C=C/c2ccc3cccc([N+](=O)[O-])c3n2)ccc1OCC(=O)O	none
CCc1ccc2nc(NC(=O)C3CSC4(C)CCC(=O)N34)sc2c1 (configuration not stated)	Dyrk1A ADPGlo 60.8 | ADP-Glo artifact inactive
CC(C)Oc1ccc(C(CC(=O)NCc2ccco2)c2ccccc2)cc1 (configuration not stated)	Dyrk1A ADPGlo 55.1 | ADP-Glo artifact inactive
COCCCNC(=O)c1ccccc1-c1cc(C)no1	none (no result: Dyrk1A ADPGlo)
CC(C)c1csc(CN2CCCC(CNC(=O)c3cccc4ccccc34)C2)n1 (configuration not stated)	none
O=C(Cc1c(F)cccc1Cl)Nc1nc2ccccc2s1	Dyrk1A ADPGlo 51.4 | ADP-Glo artifact inactive
O=C(Nc1nc2ccc([N+](=O)[O-])cc2s1)C1CCCO1 (configuration not stated)	Dyrk1A ADPGlo 65.9 | ADP-Glo artifact inactive
Cc1ccc(C(=O)N2CCN(c3ccc([N+](=O)[O-])cc3-n3cccc3)CC2)cc1	none
COc1ccccc1NC(=O)COC(=O)CCc1ccc(S(=O)(=O)N2CCOCC2)cc1	none (no result: GSK3beta inhib)
O=C(O)c1[nH]c2ccc(Br)cc2c1CCN1C(=O)c2cccc([N+](=O)[O-])c2C1=O	Dyrk1A ADPGlo 51.4 | ADP-Glo artifact inactive
COc1ccc(NS(=O)(=O)c2cn(C)cn2)cc1OC	none
O=c1c2c3c(sc2n2c(=S)[nH]nc2n1-c1ccccc1)CCC3	Dyrk1A ADPGlo 54.6 | ADP-Glo artifact inactive
O=C(O)c1[nH]c2ccc(Cl)cc2c1CCN1C(=O)c2ccccc2C1=O	Dyrk1A ADPGlo 66.3 | ADP-Glo artifact inactive
CCN1CCN(Cc2ccc(NC(=O)c3cc(NC(=O)c4nccnc4N)cc(OC)c3)cc2C(F)(F)F)CC1	Dyrk1A ADPGlo 54.5 | ADP-Glo artifact inactive
CN(C)CCNC(=O)c1cc2c(=O)n(C)c3ccccc3c2n1C	Dyrk1A ADPGlo 52.8 (no result: GSK3A inh) | ADP-Glo artifact inactive
COC(=O)c1sc2cnccc2c1N	Dyrk1A ADPGlo 57.9 | ADP-Glo artifact inactive
Cc1ccccc1OCC(=O)NC(=S)Nc1ccccc1N1CCN(S(C)(=O)=O)CC1	none (no result: Dyrk1A ADPGlo)
Nc1ccc2c(c1)C(=O)c1ccccc1-2	none
Cn1c2ccccc2c(=O)c2ccc(C#CC3(N)CCCCC3)cc21	Dyrk1A ADPGlo 58.4 | ADP-Glo artifact inactive
O=c1cc[nH]c2ccc(Cl)cc12	Dyrk1A ADPGlo 50.4 | ADP-Glo artifact inactive
Cn1ncc(Cl)c1C(=O)Nc1cccc(Cl)c1	none
O=C(O)c1ccccc1C(=O)c1ccc2c(c1)N(Cc1ccc(Cl)c(Cl)c1)C(=O)CO2	none
O=C1CCN2C=Nc3cccc4ccc1c2c34	Dyrk1A ADPGlo 73.2 | ADP-Glo artifact inactive
CCC1COCCS(=O)(=O)N1Cc1ccccc1 (configuration not stated)	Dyrk1A ADPGlo 54.9 | ADP-Glo artifact inactive
O=C(Nc1nc2ccc(Cl)cc2s1)C1CCCO1 (configuration not stated)	Dyrk1A ADPGlo 76.2 | ADP-Glo artifact inactive
CCCCCCCCC[n+]1cccc2c3ccccc3ccc21	none
COC(=O)NNC(=O)COc1ccc(Cl)cc1	Dyrk1A ADPGlo 84.2 | ADP-Glo artifact inactive
Cc1nc2cc3ccccc3cc2n1C	none
CS(=O)(=O)c1ccc2c(c1)sc1nc(=O)c(/C=C3/C=CC(=O)C(O)=C3)c(N)n12	Dyrk1A ADPGlo 55.0 | ADP-Glo artifact inactive
COC(=O)c1c(-c2ccc(S(C)(=O)=O)cc2)sc2ccc(OC)cc12	Dyrk1A ADPGlo 51.4 (no result: GSK3beta inhib) | ADP-Glo artifact inactive
Oc1ccccc1/C=N/n1c(-c2ccccc2)n[nH]c1=S	none
O=C(O)COc1ccc(/C=C/c2ccc3cccc([N+](=O)[O-])c3n2)cc1	Dyrk1A ADPGlo 65.6 (no result: STK33 kinase inh, GSK3A inh) | ADP-Glo artifact inactive
CSc1ccc(NC(=O)NCCCN2CCC(Cc3ccccc3)CC2)cc1	none
Cc1cccc(Nc2nc(N)c([N+](=O)[O-])c(N3CCC(C)CC3)n2)c1	Dyrk1A ADPGlo 50.3 | ADP-Glo artifact inactive
Cn1c(-c2ccccc2)c(C=O)c2ccccc21	Dyrk1A ADPGlo 77.5 | ADP-Glo artifact inactive
CC(Oc1ccccc1)C(=O)N=C1SC2CS(=O)(=O)CC2N1c1cccc(F)c1 (configuration not stated)	none (no result: Dyrk1A ADPGlo)
COc1ccc(C(=O)NNC(=O)CSc2nnc(-c3cccnc3)o2)cc1	none
CCCC(C)NC(=O)C1c2ccccc2Oc2ccccc21 (configuration not stated)	none
CCC(C)[C@H](NC(=O)[C@@H]1CSC2c3ccccc3C(=O)N21)C(=O)NCc1ccco1 (some centres not stated)	none
Cn1c(C(=O)NCC2CCCO2)cc2c(=O)n(C)c3ccccc3c21 (configuration not stated)	Dyrk1A ADPGlo 55.1 | ADP-Glo artifact inactive
